Measured values reported in ChEMBL document CHEMBL4177644, “Design, synthesis and biological activity of 3-pyrazine-2-yl-oxazolidin-2-ones as novel, potent and selective inhibitors of mutant isocitrate dehydrogenase 1” (Bioorg Med Chem, 2017).

Tests used:
[1] = test system: Isocitrate dehydrogenase [NADP] cytoplasmic (Homo sapiens), O75874 [R132C]; experiment: Inhibition of IDH1 R132C mutant (unknown origin) expressed in HEK293T cells assessed as reduction in D-2-HG levels at 50 uM after 72 hrs relative to control; values are per cent of control
Chain of Isocitrate dehydrogenase [NADP] cytoplasmic (Homo sapiens), O75874 [R132C] (O75874 whole entry R132C): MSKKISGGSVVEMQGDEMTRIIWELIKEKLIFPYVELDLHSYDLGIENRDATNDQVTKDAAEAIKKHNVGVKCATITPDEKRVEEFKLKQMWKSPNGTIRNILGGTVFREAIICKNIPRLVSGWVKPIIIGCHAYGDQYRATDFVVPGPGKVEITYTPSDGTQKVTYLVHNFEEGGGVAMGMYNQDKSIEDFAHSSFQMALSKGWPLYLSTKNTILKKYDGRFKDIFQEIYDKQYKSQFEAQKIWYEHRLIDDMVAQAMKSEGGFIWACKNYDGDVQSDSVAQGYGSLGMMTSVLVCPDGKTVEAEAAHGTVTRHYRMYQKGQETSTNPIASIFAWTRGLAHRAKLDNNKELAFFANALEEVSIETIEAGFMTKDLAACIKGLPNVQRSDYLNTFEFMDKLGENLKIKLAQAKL

[2] = test system: Isocitrate dehydrogenase [NADP] cytoplasmic (Homo sapiens), O75874 [R132H]; experiment: Inhibition of IDH1 R132H mutant (unknown origin) expressed in HEK293T cells assessed as reduction in D-2-HG levels at 10 uM after 72 hrs relative to control; values are per cent of control
Chain of Isocitrate dehydrogenase [NADP] cytoplasmic (Homo sapiens), O75874 [R132H] (O75874 whole entry R132H): as the sequence (O75874 whole entry R132C) above, with C132H counted along it

HEK-293T [3] = experiment: Cytotoxicity against HEK293T cells harboring WT-IDH1 at 10 uM after 72 hrs by CellTiter-Glo assay; assay type: cell-based; conditions: human
Summary of the method: (§1)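 HEK-293T cells stably carrying IDH1 wild-type (pMXs-IDH1wt-IRES-BsdR, blasticidin-selected), 10 000 cells per well in DMEM with 10% FCS, 37 °C, 5% CO2. Compound added at the stated concentration for 72 h. Viability read by CellTiter-Glo luminescence.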

[4] = test system: Isocitrate dehydrogenase [NADP] cytoplasmic (Homo sapiens), O75874 [R132C]; experiment: Inhibition of IDH1 R132C mutant (unknown origin) expressed in HEK293T cells assessed as reduction in D-2-HG levels at 10 uM after 72 hrs relative to control; values are per cent of control
[5] = test system: Isocitrate dehydrogenase [NADP] cytoplasmic (Homo sapiens), O75874 [R132H]; experiment: Inhibition of IDH1 R132H mutant (unknown origin) expressed in HEK293T cells assessed as reduction in D-2-HG levels at 50 uM after 72 hrs relative to control; values are per cent of control
HEK-293T [6] = experiment: Cytotoxicity against HEK293T cells harboring WT-IDH1 at 50 uM after 72 hrs by CellTiter-Glo assay; assay type: cell-based; conditions: human
Summary of the method: as §1

[7] = Cytotoxicity against HEK293T cells harboring WT-IDH1 assessed as cell survival at 50 uM after 72 hrs by CellTiter-Glo assay relative to control; assay type: cell-based, HEK-293T; conditions: human, read-out: Survival
Summary of the method: (§2)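 HEK293 cells stably expressing wild-type IDH1 (cDNA in pMXs-GW-IRES-BsdR, transfected with FuGene HD, selected with blasticidin S), grown in DMEM with 10% fetal calf serum and 1% penicillin/streptomycin at 37 °C, 5% CO2. Seeded at 10 000 cells/well in 96-well plates, treated with compound for 72 h; viability read by CellTiter-Glo luminescence.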

[8] = Permeability of compound at 25 ug/ml after 18 hrs by PAMPA-BBB assay; assay type: ADME; conditions: read-out: Peff
Summary of the method: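 PAMPA-BBB with porcine polar brain lipid (20 mg/mL, 4 µL per filter). DMSO stock 5 mg/ml diluted in PBS to 25 ug/ml final, 300 uL in donor, 150 µL PBS in acceptor. Sandwich left 18 h at room temperature. Acceptor and reference concentrations read by UV plate reader, Pe calculated by formula. Mean ± SD of three independent experiments.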

[9] = Cytotoxicity against HEK293T cells harboring WT-IDH1 assessed as cell survival at 10 uM after 72 hrs by CellTiter-Glo assay relative to control; assay type: cell-based, HEK-293T; conditions: human, read-out: Survival
Summary of the method: as §2

| SMILES | residual activity [1] [%] | residual activity [2] [%] | Activity (HEK-293T [3]) | residual activity [4] [%] | residual activity [5] [%] | Activity (HEK-293T [6]) | viability at 72 h, 50 µM [7] [%] | Papp at 18 h, 25 ug/ml [8] [×10⁻⁶ cm/s] | viability at 72 h, 10 µM [9] [%] |
| --- | --- | --- | --- | --- | --- | --- | --- | --- | --- |
| CC(C)[C@H]1COC(=O)N1c1cncc(N[C@@H](C)c2ccc(-c3ccccc3)cc2)n1 | 108 | 50 | Non-Toxic | 50.4 | 38.8 |  |  |  |  |
| CC(C)[C@H]1COC(=O)N1c1cncc(N[C@@H](C)c2ccc(-c3cccc(F)c3)cc2)n1 | 50.6 | 97.2 | Non-Toxic | 116 | 34.7 |  |  |  |  |
| CC(C)[C@H]1COC(=O)N1c1cncc(N[C@@H](C)c2ccc(-c3ccc(F)cc3)cc2)n1 | 51.3 | 34.3 | Non-Toxic | 39 | 33 | Toxic |  |  |  |
| COc1ccc(-c2ccc([C@H](C)Nc3cncc(N4C(=O)OC[C@@H]4C(C)C)n3)cc2)cc1 | 51.7 | 47.7 | Non-Toxic | 51.3 | 31.9 |  |  |  |  |
| Cc1ccc(-c2ccc([C@H](C)Nc3cncc(N4C(=O)OC[C@@H]4C(C)C)n3)cc2)cc1 | 54.8 | 70.5 | Non-Toxic | 74.9 | 38.7 |  |  |  |  |
| CC(C)[C@H]1COC(=O)N1c1cncc(N[C@@H](C)c2ccc(-c3ccccc3F)cc2)n1 | 44.1 | 78.4 | Non-Toxic | 89.9 | 28 |  |  |  |  |
| Cc1noc(C)c1-c1ccc([C@H](C)Nc2cncc(N3C(=O)OC[C@@H]3C(C)C)n2)cc1 | 30.2 | 47.9 | Non-Toxic | 54.1 | 21.5 | Toxic |  |  |  |
| CC(C)[C@H]1COC(=O)N1c1ccnc(N[C@@H](C)c2ccc(-c3ccccn3)cc2)n1 | 29.7 | 33.9 | Non-Toxic |  | 24.7 |  |  |  |  |
| COc1cccc(-c2ccc([C@H](C)Nc3cncc(N4C(=O)OC[C@@H]4C(C)C)n3)cc2)c1 | 41.7 | 59.8 | Non-Toxic | 86 | 33.9 |  |  |  |  |
| COc1ccccc1-c1ccc([C@H](C)Nc2cncc(N3C(=O)OC[C@@H]3C(C)C)n2)cc1 | 28.2 | 31.9 | Non-Toxic | 40.6 | 24.6 |  | 74.5 | 6.65 | 89.8 |
| CNCCCN1c2ccccc2CCc2ccccc21 [DESIPRAMINE] |  |  |  |  |  |  |  | 8.82 |  |
| CC(C)[C@H]1COC(=O)N1c1cncc(N[C@@H](C)c2ccc(-c3ccc4ccccc4c3)cc2)n1 | 73.9 | 85.4 | Non-Toxic | 71.3 | 39.5 |  |  |  |  |
| Cc1ccccc1-c1ccc([C@H](C)Nc2cncc(N3C(=O)OC[C@@H]3C(C)C)n2)cc1 | 29.1 | 39.2 | Non-Toxic | 44.6 | 28.3 |  |  |  |  |
| CC(C)[C@H]1COC(=O)N1c1cncc(N[C@@H](C)c2ccc(-c3ccc(C(F)(F)F)cc3)cc2)n1 | 27.4 | 28 | Non-Toxic | 39.9 | 30.7 | Toxic |  |  |  |
| Cc1cccc(-c2ccc([C@H](C)Nc3cncc(N4C(=O)OC[C@@H]4C(C)C)n3)cc2)c1 | 29.7 | 49.7 | Non-Toxic | 51.1 | 28.5 |  |  |  |  |
